Reference: publication PMC6612960 (Drug Design, Development and Therapy, 2019)

Tests used:
[1] = test system: K562/MDR cells; test: MTT assay, K562/MDR cells; assay type: cell-based, human; details: K562/MDR vs K562
[2] = test system: Peripheral blood mononuclear cells (PBMCs); test: Trypan Blue dye exclusion, PBMCs; assay type: cell-based; details: 2 μM, 24 hours, mouse PBMCs
Procedure, shortened: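 PBMCs from mouse blood isolated by Ficoll density gradient and seeded at 5×10^5 cells/well in 12-well plates in RPMI 1640 with 10% FBS. Treated with test compound (2, 4, 10 μM), PBS or melittin at 37°C for 24 h. Stained with 0.4% Trypan Blue for 5 min, washed three times in PBS and viewed by fluorescence microscopy.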

[3] = test system: Jurkat cells; test: Confocal laser scanning microscopy, Jurkat; assay type: cell-based, human; details: incubation 30 minutes
Procedure, shortened: (§1)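 Cells exposed to FITC-labelled peptide for 30 min in the dark, harvested, rinsed three times in PBS and imaged at once by CLSM (488 nm argon excitation for FITC). For mitochondrial co-localisation, cells were then given 30 nM rhodamine 123 for 30 min in the dark, washed and imaged with 488 nm (FITC) and 525 nm (rhodamine 123) laser lines.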

[4] = test system: erythrocytes; test: Peptide binding assay; assay type: cell-based; details: mouse erythrocytes, 30 minutes, 37°C, flow cytometry
Procedure, shortened: (§2)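 Cells (human lines or mouse erythrocytes) resuspended in PBS at 1×10^6/ml and exposed to FITC-labelled peptide at 37°C for 30 min in the dark. Washed in PBS and read by flow cytometry as mean fluorescence of 10,000 cells. Mean±SEM of three independent experiments.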

[5] = test system: K562/MDR cells; test: Confocal laser scanning microscopy, K562/MDR; assay type: cell-based, human; details: incubation 30 minutes
Procedure, shortened: as §1

[6] = test system: HEK293 cells; test: Peptide binding assay; assay type: cell-based, human; details: HEK293, 30 minutes, 37°C, flow cytometry
Procedure, shortened: as §2

[7] = test system: non-cancer cells; details: even at 120 μM; cited from earlier work
[8] = test system: leukemia cells (K562, THP-1, and U937 cells); details: read-out: IC50, anticancer activity in leukemia cells; cited from earlier work
[9] = test system: Jurkat cells; test: LDH release, Jurkat; assay type: cell-based, human; details: CM4 treatment (3, 9, 30 μM)
Procedure, shortened: (§3)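 Cells (1×10^5/mL) in RPMI 1640 held 4 h at 37°C, then exposed to peptide at 3, 9 or 30 μM for varying times. PBS and 2% Triton X-100 controls. Cell-free supernatant mixed with tetrazolium salt reagent; formazan read at 490 nm. Leakage % = [(A−C)/(P−C)]×100 (C = PBS, P = Triton). Mean±SEM of four independent experiments.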

[10] = test system: K562/MDR cells; test: LDH release, K562/MDR; assay type: cell-based, human; details: CM4 treatment (3, 9, 30 μM)
Procedure, shortened: as §3

## COc1cccc2c1C(=O)c1c(O)c3c(c(O)c1C2=O)C[C@@](O)(C(=O)CO)C[C@@H]3O[C@H]1C[C@H](N)[C@H](O)[C@H](C)O1 [doxorubicin]
[1]
  resistance of K562/MDR compared with K562 cells: a certain resistence

## CC[C@H](C)[C@H](NC(=O)CN)C(=O)NCC(=O)N[C@@H](C)C(=O)N[C@H](C(=O)N[C@@H](CC(C)C)C(=O)N[C@@H](CCCCN)C(=O)N[C@H](C(=O)N[C@@H](CC(C)C)C(=O)N[C@H](C(=O)N[C@H](C(=O)NCC(=O)N[C@@H](CC(C)C)C(=O)N1CCC[C@H]1C(=O)N[C@@H](C)C(=O)N[C@@H](CC(C)C)C(=O)N[C@H](C(=O)N[C@@H](CO)C(=O)N[C@@H](Cc1c[nH]c2ccccc12)C(=O)N[C@H](C(=O)N[C@@H](CCCCN)C(=O)N[C@@H](CCCNC(=N)N)C(=O)N[C@@H](CCCCN)C(=O)N[C@@H](CCCNC(=N)N)C(=O)N[C@@H](CCC(N)=O)C(=O)N[C@@H](CCC(N)=O)C(N)=O)[C@@H](C)CC)[C@@H](C)CC)[C@@H](C)O)[C@@H](C)O)C(C)C)C(C)C [melittin]
[2]
  cytotoxicity of PBMCs: 100%

## FITC-myristoyl-CM4: fluorescein isothiocyanate labeled myristoyl-CM4 (GRWKIFKKIEKVGQNIRDGIVKAGPAVAVVGQAATI; not fully specified; FITC, myristoyl, C-terminal amide)
[3]
  FITC signal on the cells (CLSM): stronger than the FITC-CM4 signal
[4]
  fluorescence intensity on cells: very weak
[5]
  FITC signal on the cells (CLSM): stronger than the FITC-CM4 signal
[6]
  fluorescence intensity on cells: very weak

## GRWKIFKKIEKVGQNIRDGIVKAGPAVAVVGQAATI-NH2 [CM4]
[7]
  cytotoxicity towards non-cancer cells: no cytotoxicity
[8]
  IC50: 20 to 40 µM
[9]
  LDH release: Virtually no LDH was released
[10]
  LDH release: Virtually no LDH was released
